Converted amounts (≈) assume the structure as drawn.
Columns and labels:
Assay type in all cases: functional
[1] = system: Staphylococcus aureus; assay: Antibacterial activity against Staphylococcus aureus ATCC […] after 18 to 24 hrs by twofold serial dilution method
In short: (§1)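 MIC determined by the standard twofold serial dilution method on agar media, screening against Gram-positive and Gram-negative strains. Levofloxacin and gemifloxacin were run alongside as reference drugs.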

[2] = system: Staphylococcus aureus; assay: Antibacterial activity against methicillin-resistant Staphylococcus aureus 08-1 after 18 to 24 hrs by twofold serial dilution method
In short: (§2)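 Standard twofold serial agar dilution method on agar media for MIC determination. Screened against representative Gram-positive and Gram-negative strains. Levofloxacin and GMFX served as control drugs.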

[3] = system: Staphylococcus aureus; assay: Antibacterial activity against methicillin-sensitive Staphylococcus aureus 08-2 after 18 to 24 hrs by twofold serial dilution method; in short: as §2
[4] = system: Staphylococcus epidermidis; assay: Antibacterial activity against methicillin-resistant Staphylococcus epidermidis 09-2 after 18 to 24 hrs by twofold serial dilution method; in short: as §2
[5] = system: Staphylococcus epidermidis; assay: Antibacterial activity against methicillin-resistant Staphylococcus epidermidis 09-3 after 18 to 24 hrs by twofold serial dilution method; in short: as §2
[6] = system: Staphylococcus epidermidis; assay: Antibacterial activity against methicillin-resistant Staphylococcus epidermidis 09-4 after 18 to 24 hrs by twofold serial dilution method; in short: as §2
[7] = system: Staphylococcus epidermidis; assay: Antibacterial activity against methicillin-sensitive Staphylococcus epidermidis 09-3 after 18 to 24 hrs by twofold serial dilution method; in short: as §2
[8] = system: Staphylococcus epidermidis; assay: Antibacterial activity against methicillin-sensitive Staphylococcus epidermidis 09-6 after 18 to 24 hrs by twofold serial dilution method; in short: as §2
[9] = system: Streptococcus pneumoniae; assay: Antibacterial activity against Streptococcus pneumoniae 08-2 after 18 to 24 hrs by twofold serial dilution method; in short: as §1
[10] = system: Streptococcus pneumoniae; assay: Antibacterial activity against Streptococcus pneumoniae 08-4 after 18 to 24 hrs by twofold serial dilution method; in short: as §1
[11] = system: Enterococcus faecium; assay: Antibacterial activity against Enterococcus faecium 08-2 after 18 to 24 hrs by twofold serial dilution method; in short: as §1
[12] = system: Enterococcus faecium; assay: Antibacterial activity against Enterococcus faecium 08-7 after 18 to 24 hrs by twofold serial dilution method; in short: as §1
[13] = system: Enterococcus faecalis; assay: Antibacterial activity against Enterococcus faecalis 08-10 after 18 to 24 hrs by twofold serial dilution method; in short: as §1
[14] = system: Enterococcus faecalis; assay: Antibacterial activity against Enterococcus faecalis 08-12 after 18 to 24 hrs by twofold serial dilution method; in short: as §1
[15] = system: Escherichia coli; assay: Antibacterial activity against Escherichia coli ATCC 25922 after 18 to 24 hrs by twofold serial dilution method; in short: as §1
[16] = system: Escherichia coli; assay: Antibacterial activity against Escherichia coli 08-21 after 18 to 24 hrs by twofold serial dilution method; in short: as §1
[17] = system: Escherichia coli; assay: Antibacterial activity against Escherichia coli 08-22 after 18 to 24 hrs by twofold serial dilution method; in short: as §1
[18] = system: Klebsiella pneumoniae; assay: Antibacterial activity against Klebsiella pneumoniae 09-21 after 18 to 24 hrs by twofold serial dilution method; in short: as §1
[19] = system: Klebsiella pneumoniae; assay: Antibacterial activity against Klebsiella pneumoniae 09-22 after 18 to 24 hrs by twofold serial dilution method; in short: as §1
[20] = system: Klebsiella pneumoniae; assay: Antibacterial activity against Klebsiella pneumoniae 09-23 after 18 to 24 hrs by twofold serial dilution method; in short: as §1
[21] = system: Pseudomonas aeruginosa; assay: Antibacterial activity against Pseudomonas aeruginosa ATCC 27853 after 18 to 24 hrs by twofold serial dilution method; in short: as §1
[22] = system: Pseudomonas aeruginosa; assay: Antibacterial activity against Pseudomonas aeruginosa 09-32 after 18 to 24 hrs by twofold serial dilution method; in short: as §1
[23] = system: Pseudomonas aeruginosa; assay: Antibacterial activity against Pseudomonas aeruginosa 09-33 after 18 to 24 hrs by twofold serial dilution method; in short: as §1
[24] = system: Pseudomonas aeruginosa; assay: Antibacterial activity against Pseudomonas aeruginosa 09-34 after 18 to 24 hrs by twofold serial dilution method; in short: as §1
[25] = system: Pseudomonas aeruginosa; assay: Antibacterial activity against Pseudomonas aeruginosa 09-35 after 18 to 24 hrs by twofold serial dilution method; in short: as §1

Compound | MIC [1] [mg/L] | MIC [2] [mg/L] | MIC [3] [mg/L] | MIC [4] [mg/L] | MIC [5] [mg/L] | MIC [6] [mg/L] | MIC [7] [mg/L] | MIC [8] [mg/L] | MIC [9] [mg/L] | MIC [10] [mg/L] | MIC [11] [mg/L] | MIC [12] [mg/L] | MIC [13] [mg/L] | MIC [14] [mg/L] | MIC [15] [mg/L] | MIC [16] [mg/L] | MIC [17] [mg/L] | MIC [18] [mg/L] | MIC [19] [mg/L] | MIC [20] [mg/L] | also measured
CCO/N=C1\CN(c2c(F)cc3c(=O)c(C(=O)O)cn(C4CC4)c3c2OC(F)F)CC1/C(N)=N\OC (stereo not given) | 0.125 (≈ 0.244 µM) | 0.25 (≈ 0.489 µM) | 0.25 (≈ 0.489 µM) | 64 (≈ 125 µM) | 0.25 (≈ 0.489 µM) | 0.25 (≈ 0.489 µM) | 0.125 (≈ 0.244 µM) | 0.25 (≈ 0.489 µM) | 64 (≈ 125 µM) | 64 (≈ 125 µM) | 64 (≈ 125 µM) | 64 (≈ 125 µM) | 32 (≈ 62.6 µM) | 32 (≈ 62.6 µM) | 16 (≈ 31.3 µM) | 64 (≈ 125 µM) | 64 (≈ 125 µM) | 32 (≈ 62.6 µM) | 32 (≈ 62.6 µM) | 32 (≈ 62.6 µM) | MIC [21]: 8 mg/L (≈ 15.6 µM); MIC [22]: 64 mg/L (≈ 125 µM); MIC [23]: 64 mg/L (≈ 125 µM); MIC [24]: 64 mg/L (≈ 125 µM); MIC [25]: 64 mg/L (≈ 125 µM)
CO/N=C1\CN(c2nc3c(cc2F)c(=O)c(C(=O)O)cn3-c2ccc(F)cc2F)CC1/C(N)=N\OC (stereo not given) | 0.5 (≈ 0.991 µM) | 0.25 (≈ 0.496 µM) | 0.25 (≈ 0.496 µM) | 0.5 (≈ 0.991 µM) | 0.25 (≈ 0.496 µM) | 0.25 (≈ 0.496 µM) | 0.5 (≈ 0.991 µM) | 0.25 (≈ 0.496 µM) | 16 (≈ 31.7 µM) | 0.25 (≈ 0.496 µM) | > 128 | > 128 | > 128 | > 128 | 128 (≈ 254 µM) | > 128 | > 128 | > 128 | 1 (≈ 1.98 µM) | > 128 | MIC [21]: 128 mg/L (≈ 254 µM); MIC [22]: 128 mg/L (≈ 254 µM); MIC [23]: > 128 mg/L; MIC [24]: > 128 mg/L; MIC [25]: 128 mg/L (≈ 254 µM)
CCO/N=C1\CN(c2c(F)cc3c(=O)c(C(=O)O)cn(CCF)c3c2F)CC1/C(N)=N\OC (stereo not given) | 2 (≈ 4.26 µM) | 4 (≈ 8.52 µM) | > 128 | > 128 | 0.25 (≈ 0.533 µM) | 0.125 (≈ 0.266 µM) | 0.25 (≈ 0.533 µM) | 0.25 (≈ 0.533 µM) | > 128 | > 128 | > 128 | > 128 | > 128 | > 128 | > 128 | > 128 | > 128 | > 128 | > 128 | > 128 | MIC [21]: > 128 mg/L; MIC [22]: > 128 mg/L; MIC [23]: > 128 mg/L; MIC [24]: > 128 mg/L; MIC [25]: > 128 mg/L
CCO/N=C1\CN(c2c(F)cc3c(=O)c(C(=O)O)cn(C4CC4)c3c2OC(F)F)CC1/C(N)=N\O (stereo not given) | 0.5 (≈ 1.01 µM) | 0.25 (≈ 0.503 µM) | 1 (≈ 2.01 µM) | 1 (≈ 2.01 µM) | 1 (≈ 2.01 µM) | 1 (≈ 2.01 µM) | 1 (≈ 2.01 µM) | 0.25 (≈ 0.503 µM) | 8 (≈ 16.1 µM) | 8 (≈ 16.1 µM) | > 128 | > 128 | > 128 | > 128 | 128 (≈ 257 µM) | > 128 | > 128 | > 128 | 8 (≈ 16.1 µM) | > 128 | MIC [21]: 128 mg/L (≈ 257 µM); MIC [22]: 128 mg/L (≈ 257 µM); MIC [23]: > 128 mg/L; MIC [24]: > 128 mg/L; MIC [25]: 128 mg/L (≈ 257 µM)
CCO/N=C(/N)C1CN(c2c(F)cc3c(=O)c(C(=O)O)cn(C4CC4)c3c2OC)C/C1=N\OC (stereo not given) | 0.25 (≈ 0.526 µM) | 0.25 (≈ 0.526 µM) | 0.25 (≈ 0.526 µM) | 0.5 (≈ 1.05 µM) | 0.125 (≈ 0.263 µM) | 0.125 (≈ 0.263 µM) | 0.25 (≈ 0.526 µM) | 0.25 (≈ 0.526 µM) | 32 (≈ 67.3 µM) | 2 (≈ 4.21 µM) | > 128 | > 128 | > 128 | 128 (≈ 269 µM) | 128 (≈ 269 µM) | > 128 | > 128 | > 128 | 8 (≈ 16.8 µM) | > 128 | MIC [21]: 128 mg/L (≈ 269 µM); MIC [22]: > 128 mg/L; MIC [23]: > 128 mg/L; MIC [24]: > 128 mg/L; MIC [25]: > 128 mg/L
CCO/N=C(/N)C1CN(c2c(F)cc3c(=O)c(C(=O)O)cn(CC)c3c2F)C/C1=N\OC (stereo not given) | 0.125 (≈ 0.277 µM) | 0.25 (≈ 0.554 µM) | 0.25 (≈ 0.554 µM) | 0.5 (≈ 1.11 µM) | 0.125 (≈ 0.277 µM) | 0.125 (≈ 0.277 µM) | 0.25 (≈ 0.554 µM) | 0.25 (≈ 0.554 µM) | 16 (≈ 35.4 µM) | 0.5 (≈ 1.11 µM) | > 128 | > 128 | > 128 | > 128 | > 128 | > 128 | > 128 | > 128 | 1 (≈ 2.22 µM) | > 128 | MIC [21]: > 128 mg/L; MIC [22]: > 128 mg/L; MIC [23]: > 128 mg/L; MIC [24]: > 128 mg/L; MIC [25]: > 128 mg/L

Reference: ChEMBL document CHEMBL1287651, “Synthesis and in vitro antibacterial activity of fluoroquinolone derivatives containing 3-(N'-alkoxycarbamimidoyl)-4-(alkoxyimino) pyrrolidines” (2010)
